Laboratory results from PubChem BioAssay.
Records with an inconclusive call do not appear. The source made the active and inactive calls.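 Rule for the calls, unless noted: active = inhibition over a set limit, the all-compound mean plus 3 SD, in both replicate runs; inconclusive = over that limit in just one replicate run; inactive = at or under that limit in both runs.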

Assays:
[1] = OD615 S. cerevisiae growth inhibition, permissive medium, pilot counter-assay, permissive growth control for S. cerevisiae lifespan shortening project (AID 705;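 active = growth inhibition above 25% in both replicates, a cutoff set 3 SD above the mean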); conditions: OD615, 24 h, at 10 µM, active compounds read high
Summary of the method: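 Timing: 24 h exposure, 30 °C / Material: Saccharomyces cerevisiae strain carrying genetically modified DeaD replicative-lifespan system / Signal: OD at 615 nm / Compound: 10 µM single dose, 0.25% DMSO / Medium: SC raffinose/galactose permissive medium / Evaluation: reduction in yeast growth (OD615)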

[2] = Restrictive medium S. cerevisiae growth inhibition, OD615, pilot screen of yeast lifespan reduction project, restrictive growth control (AID 706;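 active = growth inhibition above a set limit, 3 SD over mean compound inhibition, in both replicates, cut at about 43% in these data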;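 note: modified DeaD lifespan yeast strain shifted to restrictive glucose medium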); conditions: OD615, 48 h, at 10 µM, active compounds read high
Summary of the method: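 System: Engineered S. cerevisiae DeaD strain | Detection: OD615 | Buffer or medium: CSMM-D glucose medium | Doses: 10 µM compound, 0.25% DMSO | Timing: 4 h pre-growth plus 48 h compound exposure, 30 °C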

[3] = viability gain of MRP-1-high H69AR cells under doxorubicin, pilot screen, MRP-1 activator project, CellTiter-Glo, duplicate (AID 807;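 active = viability increase at or above a cutoff of the median across tested compounds plus 3 SD, cut at about 8.5% in these data, passing the limit was not always enough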;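 note: compound pretreatment 18-22 h then 72 h combined with doxorubicin; 0% = doxorubicin alone and 100% = vehicle without doxorubicin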); conditions: H69AR viability with doxorubicin, CellTiter-Glo luminescence; at 10 µM; active compounds read high
[4] = growth suppression of beta-catenin knockout HCT116, pilot screen, human colon tumor cells (AID 823;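 active = cell viability at or below a set limit in both duplicate runs, the limit being the all-compound median minus 4 SD, cut at about 23% in these data, passing the limit was not always enough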;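 note: 0% = wells killed by 20 µM Hyamine and 100% = untreated DMSO cell wells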); conditions: CellTiter-Glo, 60 h, at 10 µM, active compounds read low
[5] = growth suppression of PTEN-deleted HCT116, pilot screen, cell-based, HCT116 clonal line, CellTiter-Glo (AID 824;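 active = viability at or below 27.92% in each of two runs, the all-compound median minus 4 SD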;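 note: 0% = 20 µM Hyamine control and 100% = vehicle cell control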); conditions: 60 h, at 10 µM, active compounds read low
[6] = inhibitors of the yeast RAM network, pilot screen, dse1pr::URA3 reporter, 5-FOA selection (AID 869);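 note: 0% = DMSO wells with no growth and 100% = 10 µM 1-NA-PP1 with full growth; RAM network block rescues cells from 5-FOA so hits raise OD615 growth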; conditions: S. cerevisiae dse1pr::URA3 5-FOA growth, OD615, 2 d, at 10 µM, active compounds read high
[7] = RAM signaling pathway blockade in yeast – S. cerevisiae, Pdr1DBD-CYC8 efflux-inhibited sensitized strain, primary screen (AID 1298;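 active = RAM network inhibition above 8.4% in each of two replicates, 3 SD over the compound average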;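 note: 0% = DMSO untreated cells without growth and 100% = 10 µM 1-NA-PP1 full growth; higher means more yeast growth rescued from 5-FOA killing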); conditions: S. cerevisiae cbk1-as DSE1-URA3 strain, 5-FOA growth OD615, 2 d; at 50 µM; active compounds read high

O=C1CC(=O)N(c2ccc(Cl)cc2Cl)C(=O)N1
inactive: growth inhibition [1] -10.7% | growth inhibition [2] 11.2% | viability increase [3] 0.06% | viability [4] 93.2% | viability [5] 91.2% | inhibition [6] 0.19% | RAM network inhibition [7] 1.94%

CC1=CC(=C2C(=O)NC(=O)NC2=O)C=C(C(F)(F)F)N1C(C)C
inactive: growth inhibition [1] -13.5% | growth inhibition [2] -9.69% | viability increase [3] -1.79% | viability [4] 92.5% | viability [5] 91.3% | inhibition [6] 2.69% | RAM network inhibition [7] 0.05%

COc1ccc(CN2CC3CC(C2)c2cccc(=O)n2C3)cc1OC (configuration not stated)
inactive: growth inhibition [1] -11.4% | growth inhibition [2] -6.36% | viability increase [3] -1.47% | viability [4] 93.2% | viability [5] 93.7% | inhibition [6] 2.04% | RAM network inhibition [7] 1.09%

COc1cccc(OCC(=O)N2CCN(C)CC2)c1
inactive: growth inhibition [1] 5.64% | growth inhibition [2] 11.5% | viability increase [3] 0.31% | viability [4] 99.8% | viability [5] 102% | inhibition [6] 0.505% | RAM network inhibition [7] 0.31%

C=Cn1ccnc1P(=S)(c1ccn(C)c1)c1nccn1C=C
inactive: growth inhibition [1] -2.8% | growth inhibition [2] 18.6% | viability increase [3] 0.29% | viability [4] 100% | viability [5] 99.2% | inhibition [6] 0.94% | RAM network inhibition [7] 1.45%

O=C(Nc1ccccc1OC(=O)N1CCCCC1)N1CCCCC1
inactive: growth inhibition [1] -8.28% | growth inhibition [2] -4.06% | viability increase [3] -2.07% | viability [4] 97.4% | viability [5] 100% | inhibition [6] 0.8% | RAM network inhibition [7] 3.27%

CCOC(=O)N(CC)c1ccc(C(O)(C(=O)OCC)C(F)(F)F)cc1 (configuration not stated)
inactive: growth inhibition [1] -2.74% | growth inhibition [2] -2.65% | viability increase [3] -0.35% | viability [4] 92.5% | viability [5] 95.3% | inhibition [6] 0.745% | RAM network inhibition [7] 0.46%

NC(=O)CN1CC(c2ccccc2)CC1=O (configuration not stated)
inactive: growth inhibition [1] -5.56% | growth inhibition [2] -19.9% | viability increase [3] -0.3% | viability [4] 105% | viability [5] 98% | inhibition [6] 0.295% | RAM network inhibition [7] 4.63%

CN(C)C1(c2nnnn2-c2ccc(Cl)cc2)CCCCC1
inactive: growth inhibition [1] -14.4% | growth inhibition [2] -18.1% | viability increase [3] 0.76% | viability [4] 86.2% | viability [5] 76.3% | inhibition [6] 2.52% | RAM network inhibition [7] 3.64%

O=c1c2ccccc2nc(-c2cccs2)n1-c1cnccn1
inactive: growth inhibition [1] -10.5% | growth inhibition [2] -2.03% | viability increase [3] -1.4% | viability [4] 99.7% | viability [5] 96.3% | inhibition [6] 2.33% | RAM network inhibition [7] 2.35%

COc1cc2c(cc1OC)-c1c(OC)c(OC)cc3c1C(C2)N(C)CC3 (configuration not stated)
inactive: growth inhibition [1] -13.1% | growth inhibition [2] 1.99% | viability increase [3] -3.02% | viability [4] 73.6% | viability [5] 61.6% | inhibition [6] -0.365% | RAM network inhibition [7] 6.23%

CC(=O)c1cccc(NC2=NCC(C)S2)c1 (configuration not stated)
inactive: growth inhibition [1] -9.46% | growth inhibition [2] -13.1% | viability increase [3] -0.51% | viability [4] 106% | viability [5] 93.9% | inhibition [6] 2.77% | RAM network inhibition [7] 2.41%

CN(C)c1ccc(CN2CC=C(c3ccc(F)cc3)CC2)cc1
inactive: growth inhibition [1] -15.2% | growth inhibition [2] -10.7% | viability increase [3] -2.99% | viability [4] 86.6% | viability [5] 96.5% | inhibition [6] 1.31% | RAM network inhibition [7] 1.92%

Cc1cccnc1-n1c(-c2ccco2)nc2ccccc2c1=O
inactive: growth inhibition [1] -5.46% | growth inhibition [2] -8.26% | viability increase [3] -0.56% | viability [4] 100% | viability [5] 101% | inhibition [6] 0.59% | RAM network inhibition [7] -0.22%

O=C(c1ccccc1)c1cn(CC(=O)N2CCCC2)c2ccccc12
inactive: growth inhibition [1] -15.1% | growth inhibition [2] -16.4% | viability increase [3] -1.14% | viability [4] 102% | viability [5] 92% | inhibition [6] 3.23% | RAM network inhibition [7] 4.67%

O=c1cccc2n1CC1CC2CN(C(c2cccc(F)c2)c2sc3ncnn3c2O)C1 (configuration not stated)
inactive: growth inhibition [1] -2.99% | growth inhibition [2] -4.42% | viability increase [3] -0.98% | viability [4] 105% | viability [5] 111% | inhibition [6] 2.02% | RAM network inhibition [7] -0.21%

Cc1ccc2c(c1)C1CN(C)CCC1N2C(=O)c1ccco1 (configuration not stated)
inactive: growth inhibition [1] -2.01% | growth inhibition [2] -12.5% | viability increase [3] -3.67% | viability [4] 85.4% | viability [5] 91.9% | inhibition [6] 1.32% | RAM network inhibition [7] 2.85%

c1cncc(C2CCCCN2Cc2ccc3c(c2)OCO3)c1 (configuration not stated)
inactive: growth inhibition [1] -6.18% | growth inhibition [2] -13% | viability increase [3] -0.84% | viability [4] 95.2% | viability [5] 94.3% | inhibition [6] 2.12% | RAM network inhibition [7] 4.3%

COP(=S)(OC)SCN1C(=O)c2ccccc2C1=O
inactive: growth inhibition [1] 14% | growth inhibition [2] 26.2% | viability increase [3] -4.23% | viability [4] 94.2% | viability [5] 84.9% | inhibition [6] 1.48% | RAM network inhibition [7] 3.76%

COc1ccc2[nH]c(C)c(CCN3CCC(=O)C(C)C3C)c2c1 (configuration not stated)
inactive: growth inhibition [1] -4.37% | growth inhibition [2] -10.2% | viability increase [3] -2.73% | viability [4] 87.1% | viability [5] 93.1% | inhibition [6] 0.27% | RAM network inhibition [7] 3.24%

OC12CCCCC1C(c1ccccc1)NCC2 (configuration not stated)
inactive: growth inhibition [1] -3.8% | growth inhibition [2] -17.1% | viability increase [3] -2.28% | viability [4] 102% | viability [5] 102% | inhibition [6] 3.24% | RAM network inhibition [7] 3.17%
